Source: paper PMC2628580 (Chemistry & biology, 2008)
Entries after “also recorded” stand apart in the source; their conditions may differ.

Key:
rat OR-I7 [1] = target: T1, rat OR-I7 (Rattus norvegicus, UniProt P23270); assay type: cell-based; settings: for potency compared with n-alkanals (in words): activation dose-response curves; for activation of OR-I7 (in words): dose-response by calcium imaging; for maximal efficacy relative to 10 μM 1: mean ± SEM; for OR-I7 response at 30 μM (in words): calcium imaging trace of a GFP+ OSN
T1 sequence (P23270 1-327): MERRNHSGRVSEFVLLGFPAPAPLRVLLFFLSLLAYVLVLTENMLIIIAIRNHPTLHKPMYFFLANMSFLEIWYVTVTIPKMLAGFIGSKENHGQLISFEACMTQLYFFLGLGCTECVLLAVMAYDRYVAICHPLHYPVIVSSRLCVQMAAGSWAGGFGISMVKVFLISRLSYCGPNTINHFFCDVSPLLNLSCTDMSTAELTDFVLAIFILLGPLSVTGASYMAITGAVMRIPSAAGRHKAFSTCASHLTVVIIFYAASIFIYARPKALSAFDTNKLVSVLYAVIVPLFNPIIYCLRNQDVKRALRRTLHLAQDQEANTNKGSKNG
In short: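 Dissociated olfactory neurons from male Sprague-Dawley rats (6-7 wk) infected with adenovirus encoding OR-I7 plus separate GFP. GFP+ cells were fura-2AM loaded for 45 min at room temperature and imaged at 380/510 nm every 4 s. The compound came from 0.5M DMSO stock with DMSO-matched dilutions, given as 4 s pulses 3.25 min apart. Each movie was flanked by 10 μM normalizing stimuli and ΔF/F normalized to the trend line. Hill fit used ≥3 cells per point; EC50 ± SD.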

rat OSNs = experiment: Panel screening of 1190 viable rat OSNs by calcium imaging; assay type: cell-based; settings: 30 μM, 1190 tested rat OSNs
In short: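 Whole olfactory epithelium from uninfected rats was dissociated (collagenase, dispase), plated on concanavalin A coverslips and kept at 32 °C. Cells were loaded with fura-2AM and imaged at room temperature. Each test compound was given individually at 30 μM in random order, 5 min apart, with a DMSO vehicle application. 10 μM forskolin came last for normalization and viability. Responding cells were counted among 1190 tested.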

rat OR-I7 [2] = target: T1, rat OR-I7; experiment: Antagonism of octanal; assay type: cell-based; settings: against saturating 10 μM C8
In short: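 GFP+ OR-I7-expressing rat olfactory neurons were imaged with fura-2 at room temperature under continuous Ringer perfusion at pH 7.4. The test compound at various concentrations was co-applied with 10 μM octanal. The response was normalized to a trend line between flanking stimuli. An antagonist had to give under 90% of the octanal-alone response. Ratios are mean ± SEM. Inhibition curves were Hill-fitted, with at least three cells per point and IC50 ± SD.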

OR-I7 = settings: vapor phase; ref Araneda et al., 2000; Zhao et al., 1998; cited from earlier work

O=CCCCCC1CC1 [Compound 2]
potency compared with n-alkanals (in words) (rat OR-I7 [1]): more potent than C8
fold more potent than C7 (rat OR-I7 [1]; compound 2 vs C7, identical extended length): 40 fold
activation of OR-I7 (in words) (rat OR-I7 [1]): strongly activated
maximal efficacy relative to 10 μM 1 (rat OR-I7 [1]): 0.99 ± 0.02

O=CCCCC1CCC1 [Compound 3]
OR-I7 response at 30 μM (in words) (rat OR-I7 [1]): near saturating level
potency compared with n-alkanals (in words) (rat OR-I7 [1]): more potent than both
activation of OR-I7 (in words) (rat OR-I7 [1]): strongly activated
maximal efficacy relative to 10 μM 1 (rat OR-I7 [1]): 1.06 ± 0.1
difference in activity between compound 4 and compound 3 (rat OR-I7 [1]; ratio of EC50, compound 3 vs compound 4): 163 fold

O=CCCC1CCCC1 [Compound 4]
OR-I7 response at 30 μM (in words) (rat OR-I7 [1]): unresponsive
activation of OR-I7 (in words) (rat OR-I7 [1]): weakly or not at all; also recorded: marginally active

O=CCC1CCCCC1 [Compound 5]
percentage of OSNs activated (rat OSNs): 3.4%
activation of OR-I7 (in words) (rat OR-I7 [1]): weakly or not at all; also recorded: inactive; also recorded: no substantial activity

O=CC1CCCCCC1 [Compound 6]
percentage of OSNs activated (rat OSNs): 3.6%
activation of OR-I7 (in words) (rat OR-I7 [1]): weakly or not at all; also recorded: inactive
antagonism of C8 activation of OR-I7 (in words) (rat OR-I7 [2]): antagonize C8 activity

CCC1CCC(CC=O)CC1 (stereo not shown) [Compound 11]
potency compared with n-alkanals (in words) (rat OR-I7 [1]): more active than C8
maximal efficacy relative to 10 μM octanal (rat OR-I7 [1]; cis/trans mixture): 1.07 ± 0.05

CCCC=O [Compound C4, reference compound]
activation of OR-I7 (in words) (rat OR-I7 [1]): inactive; also recorded: neither type of activity
antagonism of C8 activation of OR-I7 (in words) (rat OR-I7 [2]): failure of C4 (3.9Å) to antagonize C8 activation; also recorded: neither type of activity

CCCCC=O [Compound C5, reference compound]
activation of OR-I7 (in words) (rat OR-I7 [1]): inactive

CCCCCC=O [Compound C6, reference compound]
activation of OR-I7 (in words) (rat OR-I7 [1]): marginally active
activation of OR-I7 by EOG (in words) (OR-I7): no activation

CCCCCCC=O [Compound C7, reference compound]
increase in activity in the step from C6 to C7 (rat OR-I7 [1]; C7 vs C6, calcium imaging): 145 fold
maximal efficacy relative to 10 μM 1 (rat OR-I7 [1]): 0.86 ± 0.07
activation of OR-I7 by EOG (in words) (OR-I7): activation

CCCCCCCC=O [Compound C8, octanal, reference compound]
percentage of OSNs activated (rat OSNs): 5.9%
maximal efficacy relative to 10 μM 1 (rat OR-I7 [1]): 0.89 ± 0.02
